Assay results taken from article PMC4371900 (International Journal of Nanomedicine, 2015).

Legend:
Cytostatic assay = type: cell-based; settings: human, Huh 5-2 cells
Procedure, shortened: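 Huh 7 cells carrying subgenomic HCV replicon (Huh 5-2) were seeded at 5·10^3 cells/well in complete DMEM with G418. After 24 h, serial dilutions of test compound (free or γ-CD complex) were added in complete DMEM without G418. Cells proliferated 3 days at 37°C. Cell number was read by CellTiter 96 AQueous One.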

[1] = test system: genotype 1b Con1 HCV sub-genomic replicon (Huh 5-2 cells); test: Antiviral assay with Huh 5-2 cells; type: cell-based, hepatitis C virus

With OC[C@H]1O[C@@H]2O[C@H]3[C@H](O)[C@@H](O)[C@@H](O[C@H]4[C@H](O)[C@@H](O)[C@@H](O[C@H]5[C@H](O)[C@@H](O)[C@@H](O[C@H]6[C@H](O)[C@@H](O)[C@@H](O[C@H]7[C@H](O)[C@@H](O)[C@@H](O[C@H]8[C@H](O)[C@@H](O)[C@@H](O[C@H]9[C@H](O)[C@@H](O)[C@@H](O[C@H]1[C@H](O)[C@H]2O)O[C@@H]9CO)O[C@@H]8CO)O[C@@H]7CO)O[C@@H]6CO)O[C@@H]5CO)O[C@@H]4CO)O[C@@H]3CO [γ-CD, γ-cyclodextrin] the viability at 3 days (Cytostatic assay) was 100%, the luminescence ([1]; control tests with compound-free γ-CD (data not shown)) was 100% and the “antiviral activity in cell assays” value ([1]; delivered alone, free in solution) was “did not show antiviral activity”.
